Our source for the MIC values is ChEMBL document CHEMBL1250495, “Synthesis and antimicrobial activities of novel 1H-dibenzo[a,c]carbazoles from dehydroabietic acid” (2010).

Common to all, as to format: functional
One experiment has as its system Staphylococcus aureus. Briefly: Antimicrobial activity against Staphylococcus aureus CGMCC 1.1361 after 24 hrs by modified microdilution method. Particulars: CGMCC 1.1361, 24 h. In a few lines:
(§1)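 Broth microdilution. Compounds were dissolved in 20% DMSO and serially diluted twofold, then mixed with an equal volume of bacteria in Martin's broth (~10^5 CFU/ml). Amikacin sulfate was the positive control and 20% DMSO the negative control. Wells were incubated at 37 °C for 24 h and scored visually for growth. MIC is the lowest concentration inhibiting growth.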

In another experiment the test system is Escherichia coli. Briefly: Antimicrobial activity against Escherichia coli CGMCC 1.1571 after 24 hrs by modified microdilution method. Particulars: CGMCC 1.1571, 24 h. The gist of the method: as §1
The subject of a further experiment is Candida albicans. Briefly: Antimicrobial activity against Candida albicans CGMCC 2.2086 after 48 hrs by modified microdilution method. As to conditions: CGMCC 2.2086, 48 h. The gist of the method:
(§2)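 Fungal MIC by modified microdilution. Twofold serial dilutions of compound in 20% DMSO were combined with an equal volume of inoculum in PD broth (~10^5 CFU/ml). Ketoconazole was the positive control and 20% DMSO the negative control. Plates were incubated 48 h at 28 °C and inspected for growth. MIC is the lowest concentration without visible growth.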

A further experiment concerns Aspergillus niger. Briefly: Antimicrobial activity against Aspergillus niger CGMCC 3.316 after 48 hrs by modified microdilution method. Particulars: CGMCC 3.316, 48 h. In a few lines:
as §2

A further experiment relates to Trichophyton rubrum. Briefly: Antimicrobial activity against Trichophyton rubrum ATCC 10218 after 48 hrs by modified microdilution method. Particulars: ATCC 10218, 48 h. In a few lines:
as §2

Another experiment concerns Pseudomonas fluorescens. Briefly: Antimicrobial activity against Pseudomonas fluorescens CGMCC 1.1828 after 24 hrs by modified microdilution method. Particulars: CGMCC 1.1828, 24 h. In a few lines:
as §1

The test system of another experiment is Bacillus subtilis. Briefly: Antimicrobial activity against Bacillus subtilis CGMCC 1.1162 after 24 hrs by modified microdilution method. Particulars: CGMCC 1.1162, 24 h. In a few lines:
as §1

≈ marks a conversion by molar mass, not a printed value. A value given as a limit tells only on which side of the number the result lay.

As for `COC(=O)[C@]1(C)CCC[C@]2(C)c3ccc(C(C)C)cc3-c3[nH]c4ccccc4c3[C@@H]12`, the MIC in the experiment with Staphylococcus aureus is 62.5 µg/mL (≈ 156 µM); in the experiment on Escherichia coli it was > 100 µg/mL; against Candida albicans, > 100 µg/mL; against Aspergillus niger, > 100 µg/mL; in the experiment on Trichophyton rubrum, > 100 µg/mL; in the experiment on Pseudomonas fluorescens it was 62.5 µg/mL (≈ 156 µM). The compound further returned an MIC with Bacillus subtilis of 31.2 µg/mL (≈ 77.7 µM).
On to `COC(=O)[C@]1(C)CCC[C@]2(C)c3ccc(C(C)C)cc3-c3[nH]c4ccc(C)cc4c3[C@@H]12`, for which the MIC in the experiment on Staphylococcus aureus was 62.5 µg/mL (≈ 150 µM); against Escherichia coli, > 100 µg/mL; against Candida albicans, > 100 µg/mL; in the experiment with Aspergillus niger it was > 100 µg/mL; with Trichophyton rubrum, 62.5 µg/mL (≈ 150 µM); against Pseudomonas fluorescens, 31.2 µg/mL (≈ 75.1 µM). Also, the minimal inhibitory concentration (MIC) against Bacillus subtilis turned out to be 31.2 µg/mL (≈ 75.1 µM).
As for `COC(=O)[C@]1(C)CCC[C@]2(C)c3ccc(C(C)C)cc3-c3[nH]c4c(C)cccc4c3[C@@H]12`, the minimum inhibitory concentration (MIC) with Staphylococcus aureus, with Escherichia coli, with Candida albicans, with Aspergillus niger, with Trichophyton rubrum and against Pseudomonas fluorescens was > 100 µg/mL in each case. Moreover, the MIC against Bacillus subtilis is > 100 µg/mL.
Take `COC(=O)[C@]1(C)CCC[C@]2(C)c3ccc(C(C)C)cc3-c3[nH]c4ccc(F)cc4c3[C@@H]12`: the MIC is 3.9 µg/mL (≈ 9.3 µM) against Staphylococcus aureus; 15.6 µg/mL (≈ 37.2 µM) against Escherichia coli; 62.5 µg/mL (≈ 149 µM) in the experiment with Candida albicans; > 100 µg/mL in the experiment on Aspergillus niger; > 100 µg/mL against Trichophyton rubrum; 7.8 µg/mL (≈ 18.6 µM) with Pseudomonas fluorescens. In addition, in the experiment on Bacillus subtilis, inhibition of growth (MIC) required 1.9 µg/mL (≈ 4.53 µM).
As to `COC(=O)[C@]1(C)CCC[C@]2(C)c3ccc(C(C)C)cc3-c3[nH]c4c(F)cccc4c3[C@@H]12`, the MIC came out at 31.2 µg/mL (≈ 74.4 µM) against Staphylococcus aureus; 31.2 µg/mL (≈ 74.4 µM) in the experiment on Escherichia coli; 31.2 µg/mL (≈ 74.4 µM) with Candida albicans; 62.5 µg/mL (≈ 149 µM) against Aspergillus niger; 62.5 µg/mL (≈ 149 µM) in the experiment with Trichophyton rubrum; 15.6 µg/mL (≈ 37.2 µM) against Pseudomonas fluorescens. The compound also returned a minimal inhibitory concentration (MIC) against Bacillus subtilis of 7.8 µg/mL (≈ 18.6 µM).
Regarding `COC(=O)[C@]1(C)CCC[C@]2(C)c3ccc(C(C)C)cc3-c3[nH]c4ccc(Cl)cc4c3[C@@H]12`, the minimal inhibitory concentration (MIC) was 3.9 µg/mL (≈ 8.95 µM) against Staphylococcus aureus; 15.6 µg/mL (≈ 35.8 µM) in the experiment with Escherichia coli; > 100 µg/mL with Candida albicans; > 100 µg/mL in the experiment on Aspergillus niger; > 100 µg/mL in the experiment with Trichophyton rubrum; 31.2 µg/mL (≈ 71.6 µM) with Pseudomonas fluorescens. In addition, the minimal inhibitory concentration (MIC) against Bacillus subtilis was 3.9 µg/mL (≈ 8.95 µM).
As for `COC(=O)[C@]1(C)CCC[C@]2(C)c3ccc(C(C)C)cc3-c3[nH]c4c(Cl)cccc4c3[C@@H]12`, the MIC against Staphylococcus aureus is 31.2 µg/mL (≈ 71.6 µM); with Escherichia coli, > 100 µg/mL; with Candida albicans, > 100 µg/mL; against Aspergillus niger, > 100 µg/mL; in the experiment on Trichophyton rubrum it was > 100 µg/mL; against Pseudomonas fluorescens it was > 100 µg/mL. Further, inhibition of growth with Bacillus subtilis (MIC) required 31.2 µg/mL (≈ 71.6 µM).
`COC(=O)[C@]1(C)CCC[C@]2(C)c3ccc(C(C)C)cc3-c3[nH]c4ccc(Br)cc4c3[C@@H]12`: the MIC against Staphylococcus aureus is 31.2 µg/mL (≈ 64.9 µM); against Escherichia coli, 31.2 µg/mL (≈ 64.9 µM); in the experiment on Candida albicans it was > 100 µg/mL; against Aspergillus niger it was > 100 µg/mL; in the experiment with Trichophyton rubrum it was > 100 µg/mL; with Pseudomonas fluorescens it was 15.6 µg/mL (≈ 32.5 µM). This compound also had an MIC in the experiment on Bacillus subtilis of 15.6 µg/mL (≈ 32.5 µM).
In the case of `COC(=O)[C@]1(C)CCC[C@]2(C)c3ccc(C(C)C)cc3-c3[nH]c4c(Br)cccc4c3[C@@H]12`, the MIC was > 100 µg/mL against Staphylococcus aureus; > 100 µg/mL in the experiment with Escherichia coli; > 100 µg/mL against Candida albicans; > 100 µg/mL against Aspergillus niger; > 100 µg/mL in the experiment on Trichophyton rubrum; 62.5 µg/mL (≈ 130 µM) against Pseudomonas fluorescens. The compound also returned an MIC in the experiment on Bacillus subtilis of 62.5 µg/mL (≈ 130 µM).
As for `COC(=O)[C@]1(C)CCC[C@]2(C)c3ccc(C(C)C)cc3-c3[nH]c4ccc(OC)cc4c3[C@@H]12`, the minimum inhibitory concentration (MIC) was 31.2 µg/mL (≈ 72.3 µM) in the experiment with Staphylococcus aureus; > 100 µg/mL with Escherichia coli; 62.5 µg/mL (≈ 145 µM) against Candida albicans; > 100 µg/mL against Aspergillus niger; > 100 µg/mL in the experiment with Trichophyton rubrum; > 100 µg/mL against Pseudomonas fluorescens. Besides, the MIC in the experiment with Bacillus subtilis was 62.5 µg/mL (≈ 145 µM).
As to `COC(=O)[C@]1(C)CCC[C@]2(C)c3ccc(C(C)C)cc3-c3[nH]c4c(OC)cccc4c3[C@@H]12`, the MIC was 62.5 µg/mL (≈ 145 µM) in the experiment with Staphylococcus aureus; > 100 µg/mL with Escherichia coli; > 100 µg/mL in the experiment with Candida albicans; > 100 µg/mL against Aspergillus niger; > 100 µg/mL in the experiment with Trichophyton rubrum; > 100 µg/mL with Pseudomonas fluorescens. Also, in the experiment with Bacillus subtilis, the MIC is > 100 µg/mL.
Consider `CCOc1ccc2[nH]c3c(c2c1)[C@H]1[C@](C)(C(=O)OC)CCC[C@]1(C)c1ccc(C(C)C)cc1-3`, for which the MIC in the experiment on Staphylococcus aureus was > 100 µg/mL; with Escherichia coli it was 62.5 µg/mL (≈ 140 µM); against Candida albicans, 62.5 µg/mL (≈ 140 µM); in the experiment with Aspergillus niger, > 100 µg/mL; in the experiment with Trichophyton rubrum, 62.5 µg/mL (≈ 140 µM); against Pseudomonas fluorescens, 31.2 µg/mL (≈ 70 µM). The compound further displayed an MIC in the experiment on Bacillus subtilis of 62.5 µg/mL (≈ 140 µM).
On to `COC(=O)[C@]1(C)CCC[C@]2(C)c3ccc(C(C)C)cc3-c3[nH]c4ccc([N+](=O)[O-])cc4c3[C@@H]12`, for which the MIC was 7.8 µg/mL (≈ 17.5 µM) in the experiment with Staphylococcus aureus; 15.6 µg/mL (≈ 34.9 µM) with Escherichia coli; 31.2 µg/mL (≈ 69.9 µM) in the experiment on Candida albicans; > 100 µg/mL against Aspergillus niger; 62.5 µg/mL (≈ 140 µM) in the experiment with Trichophyton rubrum; 15.6 µg/mL (≈ 34.9 µM) against Pseudomonas fluorescens. This compound had a minimum inhibitory concentration (MIC) against Bacillus subtilis of 7.8 µg/mL (≈ 17.5 µM).
Turning to `COC(=O)[C@]1(C)CCC[C@]2(C)c3ccc(C(C)C)cc3C(=O)C[C@@H]12`, the MIC was 31.2 µg/mL (≈ 95 µM) against Staphylococcus aureus; > 100 µg/mL in the experiment with Escherichia coli; > 100 µg/mL against Candida albicans; > 100 µg/mL against Aspergillus niger; > 100 µg/mL against Trichophyton rubrum; 62.5 µg/mL (≈ 190 µM) with Pseudomonas fluorescens. Moreover, the MIC in the experiment on Bacillus subtilis amounted to 31.2 µg/mL (≈ 95 µM).
As for `NCC[C@H](O)C(=O)N[C@@H]1C[C@H](N)[C@@H](O[C@H]2O[C@H](CN)[C@@H](O)[C@H](O)[C@H]2O)[C@H](O)[C@H]1O[C@H]1O[C@H](CO)[C@@H](O)[C@H](N)[C@H]1O` [AMIKACIN], the minimal inhibitory concentration (MIC) against Staphylococcus aureus turned out to be 0.9 µg/mL (≈ 1.54 µM); in the experiment with Escherichia coli, 1.9 µg/mL (≈ 3.24 µM); against Pseudomonas fluorescens, 0.9 µg/mL (≈ 1.54 µM); in the experiment on Bacillus subtilis, 0.9 µg/mL (≈ 1.54 µM).
Take `CC(=O)N1CCN(c2ccc(OCC3COC(Cn4ccnc4)(c4ccc(Cl)cc4Cl)O3)cc2)CC1` (configuration not stated) [KETOCONAZOLE]: the minimal inhibitory concentration (MIC) is 3.9 µg/mL (≈ 7.34 µM) with Candida albicans, 7.8 µg/mL (≈ 14.7 µM) against Aspergillus niger and 3.9 µg/mL (≈ 7.34 µM) in the experiment with Trichophyton rubrum.
Take `COC(=O)[C@]1(C)CCC[C@]2(C)c3ccc(C(C)C)cc3CC[C@@H]12` [METHYL DEHYDROABIETATE]: the minimum inhibitory concentration (MIC) was 62.5 µg/mL (≈ 199 µM) against Staphylococcus aureus; > 100 µg/mL in the experiment on Escherichia coli; > 100 µg/mL against Candida albicans; > 100 µg/mL with Aspergillus niger; > 100 µg/mL in the experiment on Trichophyton rubrum; > 100 µg/mL against Pseudomonas fluorescens. In addition, the MIC against Bacillus subtilis is > 100 µg/mL.
